# Source: ChEMBL document CHEMBL4017532, “Multifunctional Hybrid Compounds Derived from 2-(2,5-Dioxopyrrolidin-1-yl)-3-methoxypropanamides with Anticonvulsant and Antinociceptive Properties” (J Med Chem, 2017)
# Calls of active or inactive are those of the source.
# Experiments:
# Rattus norvegicus [1] = species: Rattus norvegicus; assay: Displacement of [3H]-batrachotoxinin from sodium channel site 2 in rat cerebral cortex at 100 uM after 60 mins by liquid scintillation spectroscopic method
# Summary of the method: (§1)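 Run commercially by an outside contract lab, with the compound tested at 100 μM. The read-out was percent inhibition of binding of the radiolabelled ligand, reported as compound binding.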
# Mus musculus [2] = assay: Toxicity in Albino Swiss CD-1 mouse assessed as effect on spontaneous locomotar activity at 25 to 150 mg/kg, ip treated 30 mins prior to test; format: organism-based; settings: in vivo, 0.5 h
# Summary of the method: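 Male CD-1 mice were dosed ip at 25, 50, 100 or 150 mg/kg 30 min before testing and then placed singly in activity cages. Light-beam crossings were counted over 30 min in 10 min intervals.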
# Mus musculus [3] = assay: Anticonvulsant activity in Albino Swiss CD-1 mouse assessed as inhibition of pentylenetetrazole-induced seizures by measuring time to peak effect at 100 mg/kg, ip administered up to 2 hrs prior to PTZ induction measured for 30 mins; format: functional
# Rattus norvegicus [4] = species: Rattus norvegicus; assay: Displacement of omega[125I]conotoxin from N-type calcium channel in rat cerebral cortex at 100 uM by scintillation spectrophotometry; summary of the method: as §1
# Rattus norvegicus [5] = species: Rattus norvegicus; assay: Displacement of [3H]diltiazem from L-type calcium channel diltiazem binding site in rat cerebral cortical membranes at 100 uM after 60 mins; format: cell membranes
# Summary of the method: (§2)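 Radioligand binding was run as a contract service. Percent inhibition of specific labelled-ligand binding was measured at 100 μM test compound, or 200 μM for hERG.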
# Mus musculus [6] = assay: Antinociceptive activity in Albino Swiss CD-1 mouse assessed as inhibition of capsaicin-induced nociception by measuring time spent licking injected paw administered ip 30 mins mins prior to capsaicin challenge measured for 5 mins; format: functional, organism-based
# Summary of the method: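 Mice (male CD-1, 18–25 g) were pretreated ip 30 min before intraplantar capsaicin. Doses were 25, 50 or 100 mg/kg, or 100, 150 or 200 mg/kg for the reference. Vehicle was 1% Tween 80 at 10 mL/kg. Duration of nociceptive response was scored over 5 min after injection. Data are mean ± SEM of 8–10 mice, by one-way ANOVA with Dunnett's test against vehicle.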
# Mus musculus [7] = assay: Anticonvulsant activity in Albino Swiss CD-1 mouse assessed as inhibition of pentylenetetrazole-induced seizures at 100 mg/kg, ip administered up to 0.5 hrs prior to PTZ induction measured after 30 mins relative to control; format: functional; set-up: scale not given: the % may be the effect or the level left
# [8] = molecular target: Voltage-gated inwardly rectifying potassium channel KCNH2 (Homo sapiens, UniProt Q12809); assay: Displacement of [3H]astemizole from human hERG expressed in HEK293 cell membrane at 200 uM after 90 mins by liquid scintillation counting; format: cell membranes; settings: hek293, 1.5 h; summary of the method: as §2
# Voltage-gated inwardly rectifying potassium channel KCNH2, sequence (Q12809 whole entry): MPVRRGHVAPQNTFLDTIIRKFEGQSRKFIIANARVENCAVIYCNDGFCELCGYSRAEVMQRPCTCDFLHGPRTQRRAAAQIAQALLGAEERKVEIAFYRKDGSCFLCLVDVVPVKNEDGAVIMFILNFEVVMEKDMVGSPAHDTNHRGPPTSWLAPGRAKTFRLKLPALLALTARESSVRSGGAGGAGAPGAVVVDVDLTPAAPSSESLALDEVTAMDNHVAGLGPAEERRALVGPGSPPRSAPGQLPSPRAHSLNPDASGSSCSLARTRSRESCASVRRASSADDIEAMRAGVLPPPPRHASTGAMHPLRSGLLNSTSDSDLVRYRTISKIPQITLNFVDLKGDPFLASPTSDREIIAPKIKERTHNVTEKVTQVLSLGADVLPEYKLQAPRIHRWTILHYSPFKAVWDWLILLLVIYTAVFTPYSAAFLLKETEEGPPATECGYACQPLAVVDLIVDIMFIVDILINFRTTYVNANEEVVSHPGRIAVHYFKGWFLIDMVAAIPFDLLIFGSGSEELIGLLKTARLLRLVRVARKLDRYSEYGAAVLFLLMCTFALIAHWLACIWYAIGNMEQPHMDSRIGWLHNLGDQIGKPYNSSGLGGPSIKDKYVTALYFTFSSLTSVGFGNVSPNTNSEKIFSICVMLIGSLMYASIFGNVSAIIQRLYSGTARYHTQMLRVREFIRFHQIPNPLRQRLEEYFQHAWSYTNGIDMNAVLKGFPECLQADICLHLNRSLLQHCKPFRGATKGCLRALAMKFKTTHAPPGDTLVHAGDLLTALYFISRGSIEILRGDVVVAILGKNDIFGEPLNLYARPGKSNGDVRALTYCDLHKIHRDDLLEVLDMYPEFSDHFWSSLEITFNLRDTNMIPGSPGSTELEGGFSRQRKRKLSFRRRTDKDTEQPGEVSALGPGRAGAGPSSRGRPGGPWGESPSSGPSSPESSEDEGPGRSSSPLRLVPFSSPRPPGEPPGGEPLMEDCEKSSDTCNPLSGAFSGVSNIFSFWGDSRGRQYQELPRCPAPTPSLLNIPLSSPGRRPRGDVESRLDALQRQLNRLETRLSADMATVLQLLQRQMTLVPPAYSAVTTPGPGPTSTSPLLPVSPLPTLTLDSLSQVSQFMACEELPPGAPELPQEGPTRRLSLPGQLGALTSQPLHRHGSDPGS
# Mus musculus [9] = assay: Anticonvulsant activity in ip dosed Albino Swiss CD-1 mouse assessed as inhibition of pentylenetetrazole-induced seizures administered up to 2 hrs prior to PTZ induction measured at time to peak effect; format: functional; settings: Swiss CD-1, ip
# Rattus norvegicus [10] = species: Rattus norvegicus; assay: Displacement of [3H]nitrendipine from L-type calcium channel dihydropyridine binding site in rat cerebral cortex at 100 uM by liquid scintillation spectrometry; summary of the method: as §2
# Mus musculus [11] = species: Mus musculus; assay: Potency index, ratio of valproic acid ED50 to compound ED50 for protection against pentylenetetrazole-induced seizures in Albino Swiss CD-1 mouse; format: functional
# Mus musculus [12] = assay: Antiallodynic activity in oxaliplatin-induced Albino Swiss CD-1 mouse model of peripheral neuropathy assessed as elevation in pain sensitivity threshold at 100 mg/kg, ip administered 30 mins prior to oxaliplatin challenge relative to control; format: functional
# Summary of the method: (§3)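 Male CD-1 mice, 18–25 g, that had developed oxaliplatin-induced tactile allodynia were dosed ip 30 min before testing. Doses were 25, 50 or 100 mg/kg, or 50, 100 or 150 mg/kg for the reference. Vehicle was 1% aqueous Tween 80. Paw-withdrawal force was measured by von Frey filaments. Data are mean ± SEM, analysed by repeated-measures ANOVA with Dunnett's test against oxaliplatin plus vehicle mice.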
# Mus musculus [13] = assay: Antinociceptive activity in Albino Swiss CD-1 mouse assessed as inhibition of formalin-induced neurogenic pain response administered ip 30 mins before formalin injection measured up to 5 mins; format: functional; settings: Swiss CD-1, ip
# Summary of the method: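 Male CD-1 mice were given test agents ip 30 min before subcutaneous intraplantar formalin. Doses were 12.5, 25 or 50 mg/kg, or 100, 150 or 200 mg/kg for the reference. Vehicle was 1% Tween 80 at 10 mL/kg. Paw licking time was recorded in phase I (0–5 min) and phase II (15–30 min). Data are mean ± SEM of 8–10 mice, by Dunnett's test. ED50 was obtained by log-probit analysis with 95% confidence limits.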
# Mus musculus [14] = assay: Anticonvulsant activity in ip dosed Albino Swiss CD-1 mouse assessed as protection against 32 mA current-induced seizure treated up to 2 hrs prior to 6-Hz current induction measured at time to peak effect; format: functional; settings: Swiss CD-1, ip
# Mus musculus [15] = assay: Protection index, ratio of TD50 for neurotoxicity in ip dosed Albino Swiss CD-1 mouse to ED50 for ip dosed maximal electroshock induced seizure Albino Swiss CD-1 mouse
# Summary of the method: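 Acute neurological toxicity after ip dosing (1% Tween 80 suspension) was assessed in the mouse chimney test. TD50 with 95% confidence limits was derived by probit analysis. Protective index is TD50 from the chimney test divided by ED50 from the MES, scPTZ or 6 Hz test.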
# Mus musculus [16] = assay: Toxicity in Albino Swiss CD-1 mouse assessed as motor coordination impairment at 50 to 150 mg/kg, ip by rotarod test; format: organism-based; settings: in vivo
# Rattus norvegicus [17] = species: Rattus norvegicus; assay: Displacement of (-)-[3H](-)D 888 from L-type calcium channel verapamil binding site in rat cerebral cortex at 100 uM; summary of the method: as §2
# Mus musculus [18] = assay: Anticonvulsant activity in Albino Swiss CD-1 mouse assessed as protection against maximal electroshock-induced seizures by measuring time to peak effect at 100 mg/kg, ip pretreated up to 2 hrs followed by 50 Hz current induction for […]; format: functional
# [19] = Retention time of the compound by LC-MS method
# [20] = molecular target: GABA-A receptor; alpha-1/beta-2/gamma-2 (Homo sapiens) (UniProt P14867+P47870+P18507); assay: Displacement of [3H]muscimol from human GABAalpha1beta2gamma2 receptor expressed in CHO cells at 100 uM after 30 mins by liquid scintillation counting; format: cell-based; summary of the method: as §2
# Mus musculus [21] = assay: Anticonvulsant activity in Albino Swiss CD-1 mouse assessed as protection against 6 Hz current-induced seizure at 100 mg/kg, ip pretreated up to 2 hrs followed by 6 Hz current induction for 3 secs relative to control; format: functional
# Mus musculus [22] = assay: Anticonvulsant activity in Albino Swiss CD-1 mouse assessed as protection against maximal electroshock-induced seizures at 100 mg/kg, ip pretreated up to 2 hrs followed by 50 Hz current induction for […] relative to control; format: functional
# Cytochrome P450 3A4 = Cytochrome P450 3A4 (Homo sapiens, UniProt P08684); assay: Inhibition of human CYP3A4 assessed as reduction in luciferin-PPXE conversion to D-luciferin at 12.5 to 25 uM by luminescence assay; format: ADME
# Cytochrome P450 3A4, sequence (P08684 whole entry): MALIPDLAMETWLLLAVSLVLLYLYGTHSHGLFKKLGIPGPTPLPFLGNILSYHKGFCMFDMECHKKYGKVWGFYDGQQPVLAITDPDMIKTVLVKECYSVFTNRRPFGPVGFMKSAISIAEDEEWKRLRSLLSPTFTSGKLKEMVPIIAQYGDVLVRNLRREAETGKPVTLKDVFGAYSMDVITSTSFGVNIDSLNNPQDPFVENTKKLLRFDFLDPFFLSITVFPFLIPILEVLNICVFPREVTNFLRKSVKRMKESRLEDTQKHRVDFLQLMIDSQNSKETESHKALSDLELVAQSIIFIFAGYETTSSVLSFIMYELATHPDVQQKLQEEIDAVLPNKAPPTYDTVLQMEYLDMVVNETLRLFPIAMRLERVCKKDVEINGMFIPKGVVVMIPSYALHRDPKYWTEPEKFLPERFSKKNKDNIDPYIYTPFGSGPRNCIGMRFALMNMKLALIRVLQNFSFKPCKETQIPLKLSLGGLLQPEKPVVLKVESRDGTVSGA
# Summary of the method: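 P450-Glo luminescence assays used recombinant human CYP3A4 or CYP2D6 with conversion of luciferin-PPXE to D-luciferin. Ketoconazole (CYP3A4) and quinidine (CYP2D6) served as reference inhibitors.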
# Mus musculus [23] = assay: Antiallodynic activity in oxaliplatin-induced Albino Swiss CD-1 mouse model of peripheral neuropathy assessed as elevation in pain sensitivity threshold at 50 mg/kg, ip administered 30 mins prior to oxaliplatin challenge relative to control; format: functional; summary of the method: as §3
compound,measurement,setting,value
COCC(C(=O)N1CCN(c2ccc(C(F)(F)F)cc2)CC1)N1C(=O)CCC1=O (centres undefined),inhibition,Rattus norvegicus [1],inactive
same,Activity,Mus musculus [2],Non-Toxic
same,Time,Mus musculus [3],0.5 h
same,inhibition,Rattus norvegicus [4],inactive
same,inhibition,Rattus norvegicus [5],inactive
same,inhibition,Mus musculus [6],Dose-dependent effect
same,Activity,Mus musculus [7],75%
same,inhibition (INH),[8],Not Active
same,ED50,Mus musculus [9],123 mg/kg
same,inhibition,Rattus norvegicus [10],inactive
same,Ratio ED50,Mus musculus [11],2
same,Activity,Mus musculus [12],149.2%
same,ED50,Mus musculus [13],26 mg/kg
same,ED50,Mus musculus [14],22.4 to 26.9 mg/kg
same,Ratio TD50/ED50,Mus musculus [15],1.9 - 2.5
same,Activity,Mus musculus [16],Non-Toxic
same,inhibition,Rattus norvegicus [17],inactive
same,Time,Mus musculus [18],0.25 to 1 h
same,Retention time,[19],6.11 min
same,inhibition,[20],inactive
same,Activity,Mus musculus [21],<=75%
same,Activity,Mus musculus [22],75 - 100%
same,inhibition (INH),Cytochrome P450 3A4,Not Active
same,Activity,Mus musculus [23],121%
